# Reference: ChEMBL document CHEMBL1145822, “4-Aryl-3-(hydroxyalkyl)quinolin-2-ones: novel maxi-K channel opening relaxants of corporal smooth muscle targeted for erectile dysfunction” (J Med Chem, 2003)
# How the values were obtained:
# Format in all cases: functional
# Xenopus laevis = species on record: Xenopus laevis; test: Effect of compound (20 uM) on maxi-K-mediated outward current in Xenopus laevis oocytes expressing the cloned hSlo maxi-K channels was determined
# How it was run: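 Two-electrode voltage clamp of Xenopus laevis oocytes expressing cloned hSlo maxi-K channels; single 20 μM drug concentration applied, measuring iberiotoxin-sensitive outward K⁺ current in at least five oocytes per compound; result given as mean percent change in hSlo current versus drug-free control (100%).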
# Oryctolagus cuniculus [1] = species on record: Oryctolagus cuniculus; test: Percentage inhibition of isometric force in response to 10 uM compound in isolated rabbit corpus cavernosum precontracted with 3 uM phenylephrine
# How it was run: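 New Zealand white rabbit (3.4–3.7 kg) corpus cavernosum strips (3–5 mm) in oxygenated modified Krebs Henseleit bicarbonate buffer, 37 °C, equilibrated ≥1 h at 1.0 g resting tension; contracted with phenylephrine 3 μM to steady force before compound; isometric force read; percent inhibition of phenylephrine-induced force relative to vehicle control.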
# Oryctolagus cuniculus [2] = species on record: Oryctolagus cuniculus; test: Tested for concentration dependent relaxation over a period of 90 min in isolated rabbit corpus cavernosum.; settings: 1.5 h
IC50 (Oryctolagus cuniculus [2]) [µM],SMILES,Increase (Xenopus laevis) [%],Inhibition (Oryctolagus cuniculus [1]) [%]
–,OCCCc1c(O)nc2ccc(C(F)(F)F)cc2c1-c1cc(Cl)ccc1O,292,43
–,OCc1c(O)nc2ccc(C(F)(F)F)cc2c1-c1cc(Cl)ccc1O,198,36
–,COc1ccc(Cl)cc1-c1c(/C=C/CO)c(O)nc2ccc(C(F)(F)F)cc12,223,31.8
–,OC/C=C/c1c(O)nc2ccc(C(F)(F)F)cc2c1-c1cc(Cl)ccc1O,257,46
–,O=c1[nH]c2cc(C(F)(F)F)ccc2n1-c1cc(Cl)ccc1O,132,31
–,COc1ccc(Cl)cc1-c1c(CCO)c(O)nc2ccc(C(F)(F)F)cc12,211,26.8
–,COc1ccc(Cl)cc1-c1c(CCCO)c(O)nc2ccc(C(F)(F)F)cc12,258,35.7
–,COc1ccc(Cl)cc1-c1c(CO)c(O)nc2ccc(C(F)(F)F)cc12,114,–
5,O=c1[nH]c2ccc(C(F)(F)F)cc2c(-c2cc(Cl)ccc2O)c1CCO [BMS-223131],378,83.7
